The subject of one test is HL-60. As to the kind of experiment: Cytotoxicity against human HL60 cells after 48 hrs by MTT assay. Format: functional, cell-based. The note with it: HL-60, 48 h. In short, it runs like this: (§1)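 Cells seeded at 2–4 × 10⁴ per well and held overnight at 37 °C, 5% CO₂, in medium with 10% FBS. On day 2 the medium was replaced with medium holding graded compound concentrations. Absorbance was read at 450 nm and fitted to a four-parameter logistic equation for IC₅₀. Mean ± SD of three experiments, each in triplicate.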

In test [1] the target is T1, DNA topoisomerase 1 (Homo sapiens) (UniProt P11387).
T1 sequence (whole entry): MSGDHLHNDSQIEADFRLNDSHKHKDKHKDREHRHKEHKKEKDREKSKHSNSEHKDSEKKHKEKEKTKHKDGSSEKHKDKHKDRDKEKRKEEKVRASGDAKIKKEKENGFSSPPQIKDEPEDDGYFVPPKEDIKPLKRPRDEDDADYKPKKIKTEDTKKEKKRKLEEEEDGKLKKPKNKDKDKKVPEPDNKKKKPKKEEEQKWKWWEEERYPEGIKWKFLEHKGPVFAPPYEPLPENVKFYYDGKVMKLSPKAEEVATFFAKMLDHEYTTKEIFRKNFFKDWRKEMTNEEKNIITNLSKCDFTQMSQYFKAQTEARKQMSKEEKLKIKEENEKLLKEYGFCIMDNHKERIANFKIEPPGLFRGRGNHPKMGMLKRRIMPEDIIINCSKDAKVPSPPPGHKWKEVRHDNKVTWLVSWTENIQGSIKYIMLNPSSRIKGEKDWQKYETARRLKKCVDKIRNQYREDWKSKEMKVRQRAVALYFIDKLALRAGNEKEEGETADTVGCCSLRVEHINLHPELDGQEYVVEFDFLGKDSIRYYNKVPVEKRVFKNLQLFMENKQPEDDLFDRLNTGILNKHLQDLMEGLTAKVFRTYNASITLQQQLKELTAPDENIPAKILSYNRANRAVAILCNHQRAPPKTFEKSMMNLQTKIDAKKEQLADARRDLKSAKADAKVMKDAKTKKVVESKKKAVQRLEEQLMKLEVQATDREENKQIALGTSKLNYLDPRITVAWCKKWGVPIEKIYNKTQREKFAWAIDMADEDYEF
Description: Inhibition of human recombinant topoisomerase 1-mediated pBR322 DNA relaxation at 20 uM by gel electrophoresis. In short, it runs like this:
(§2)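 Relaxation of 100 ng supercoiled pBR322 by 0.4 units recombinant human topo I, with or without compound (20 mM DMSO stocks), at 37 °C for 30 min. Buffer: 10 mM Tris-HCl pH 7.9, 150 mM NaCl, 0.1% BSA, 1 mM spermidine, 5% glycerol. Run on 1% agarose gel in TAE at 15 V for 7 h, stained with ethidium bromide, bands quantified under UV to give inhibition ratio.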

For a further test, the system named is HeLa. As to the kind of experiment: Cytotoxicity against human HeLa cells after 48 hrs by MTT assay. Format: functional, cell-based. In short, it runs like this:
as §1
A general note: Formazan colour is commonly taken as a measure of viable cells.

For test [2], the target named is DNA topoisomerase 2-alpha (Homo sapiens) (UniProt P11388). Description: Inhibition of human recombinant DNA topoisomerase 2alpha -mediated pBR322 DNA relaxation at 100 uM by gel electrophoresis. The procedure, abridged:
(§3)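 Relaxation of 200 ng supercoiled pBR322 by 1 unit human topo IIα, with or without compound, at 30 °C for 30 min. Buffer: 10 mM Tris-HCl pH 7.9, 50 mM NaCl, 50 mM KCl, 5 mM MgCl₂, 1 mM EDTA, 1 mM ATP, 15 µg/mL BSA. Stopped with EDTA and run on 1% agarose gel in TAE at 25 V for 4 h. Band analysis gave inhibition ratio.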

For the next test, the system named is DU-145. Description: Cytotoxicity against human DU145 cells after 48 hrs by MTT assay. Format: functional, cell-based. The note with it: DU-145, 48 h. The procedure, abridged: as §1
A further test relates to HT-29. Description: Cytotoxicity against human HT-29 cells after 48 hrs […]. As to conditions: HT-29, 48 h. Format: functional, cell-based.
The next test relates to MDA-MB-231. As to the kind of experiment: Cytotoxicity against human MDA-MB-231 cells after 48 hrs by MTT assay. Format: functional, cell-based. The note with it: MDA-MB-231, 48 h. In short, it runs like this: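 Cells seeded at 2–4 × 10⁴ per well and grown overnight in medium with 10% FBS at 37 °C, 5% CO₂. Medium was then replaced with medium holding graded compound concentrations. Absorbance was read at 450 nm and IC50 fitted to a four-parameter logistic equation. Mean of three experiments run in triplicate.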

The target in test [3] is T1, DNA topoisomerase 1 (Homo sapiens). Description: Inhibition of human recombinant topoisomerase 1-mediated pBR322 DNA relaxation at 100 uM by gel electrophoresis. In short, it runs like this:
as §2

The target in test [4] is DNA topoisomerase 2-alpha (Homo sapiens) (UniProt P11388). As to the kind of experiment: Inhibition of human recombinant DNA topoisomerase 2alpha -mediated pBR322 DNA relaxation at 20 uM by gel electrophoresis. In short, it runs like this:
as §3

For another test, the system named is Nucleic Acid. Description: Induction of DNA cross linking in linearized pBR322 at 100 uM by alkaline gel electrophoresis. Format: nucleic-acid assay. As to conditions: Escherichia coli. In short, it runs like this: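 pBR322 was linearized with EcoRI and ethanol-precipitated, then incubated with compound for 2 h at room temperature in 10 mM Tris–HCl, 1 mM EDTA, pH 8.0. Samples ran on a denaturing 1.2% alkaline agarose gel in 50 mM NaOH, 1 mM EDTA. The gel was neutralized 1 h in 100 mM Tris, 150 mM NaCl, pH 7.6, alongside a HindIII marker.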

Counter-ions that a name gives are not always drawn. The source made the active and inactive calls. The calls are words filed in the database; no cut-off is given here.

Sequence of DNA topoisomerase 2-alpha (Homo sapiens) (P11388 whole entry): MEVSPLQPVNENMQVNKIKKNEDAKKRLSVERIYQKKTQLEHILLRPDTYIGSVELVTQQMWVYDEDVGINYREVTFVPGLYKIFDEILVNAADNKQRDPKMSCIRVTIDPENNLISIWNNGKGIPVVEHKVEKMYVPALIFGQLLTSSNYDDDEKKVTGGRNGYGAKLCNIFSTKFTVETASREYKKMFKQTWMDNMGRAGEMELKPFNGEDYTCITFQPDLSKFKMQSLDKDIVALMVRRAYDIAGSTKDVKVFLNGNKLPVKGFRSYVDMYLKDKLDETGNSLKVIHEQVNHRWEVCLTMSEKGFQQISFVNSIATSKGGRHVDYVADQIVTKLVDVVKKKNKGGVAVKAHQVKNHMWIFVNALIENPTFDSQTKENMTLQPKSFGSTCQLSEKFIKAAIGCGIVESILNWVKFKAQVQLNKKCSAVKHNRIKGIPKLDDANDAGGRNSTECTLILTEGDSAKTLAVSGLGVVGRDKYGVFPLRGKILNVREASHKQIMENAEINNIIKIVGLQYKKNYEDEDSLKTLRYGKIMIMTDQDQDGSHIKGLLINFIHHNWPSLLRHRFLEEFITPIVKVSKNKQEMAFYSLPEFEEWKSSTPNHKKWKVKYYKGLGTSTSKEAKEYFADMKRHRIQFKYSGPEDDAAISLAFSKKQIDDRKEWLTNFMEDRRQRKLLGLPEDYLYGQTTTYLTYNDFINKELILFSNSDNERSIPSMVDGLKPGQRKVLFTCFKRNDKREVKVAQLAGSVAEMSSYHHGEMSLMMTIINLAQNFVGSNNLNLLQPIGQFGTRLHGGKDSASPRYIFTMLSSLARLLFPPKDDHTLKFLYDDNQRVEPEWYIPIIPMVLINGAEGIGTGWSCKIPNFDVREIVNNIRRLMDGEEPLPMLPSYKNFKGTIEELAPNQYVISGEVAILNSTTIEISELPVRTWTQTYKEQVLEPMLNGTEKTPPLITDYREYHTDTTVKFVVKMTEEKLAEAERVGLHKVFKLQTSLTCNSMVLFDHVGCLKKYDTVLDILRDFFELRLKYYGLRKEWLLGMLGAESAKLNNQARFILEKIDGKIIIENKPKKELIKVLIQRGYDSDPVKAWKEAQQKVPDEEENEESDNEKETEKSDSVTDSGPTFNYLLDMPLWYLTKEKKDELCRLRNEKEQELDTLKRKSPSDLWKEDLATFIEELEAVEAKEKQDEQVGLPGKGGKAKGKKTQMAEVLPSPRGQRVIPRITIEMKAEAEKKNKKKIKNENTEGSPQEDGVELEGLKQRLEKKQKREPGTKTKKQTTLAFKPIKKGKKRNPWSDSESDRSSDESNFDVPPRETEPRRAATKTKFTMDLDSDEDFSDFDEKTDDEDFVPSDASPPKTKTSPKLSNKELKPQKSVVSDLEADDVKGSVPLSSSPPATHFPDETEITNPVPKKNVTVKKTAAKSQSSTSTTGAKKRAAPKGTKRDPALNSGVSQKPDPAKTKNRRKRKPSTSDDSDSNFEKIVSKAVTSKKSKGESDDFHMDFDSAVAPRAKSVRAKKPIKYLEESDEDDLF

As for `O=c1c2c(O)cc(OCC3CS3)cc2oc2ccc3ccccc3c12` (stereo unspecified), the IC50 – broadly, the concentration at which inhibition is half-maximal – in the test on HL-60 was 3.48 µM; with HeLa it was over 100 µM; in the test on DU-145 it was 8.76 µM; with HT-29, 3.58 µM; in the test on MDA-MB-231, 29.1 µM. For the same molecule, the inhibition – broadly, the share of the control response that was lost under treatment – in test [1] is 2.4%; in test [2] it was 5.3%; in [3], -0%; in test [4], -0%.

As to `O=c1c2ccc3ccccc3c2oc2cc(OCC3CO3)cc(O)c12` (stereo unspecified), the IC50 with HL-60 was 3.67 µM; in the test with HeLa, over 50 µM; with DU-145, 2.56 µM; in the test on HT-29, 18.9 µM; with MDA-MB-231, 0.73 µM. Besides, the inhibition was determined as 10.6% in test [1], 9% in [2], 1.7% in test [3] and 5.5% in test [4].

Take `O=c1c2c(OCC3CS3)cc(OCC3CS3)cc2oc2ccc3ccccc3c12` (stereo unspecified): the IC50 was 1.85 µM in the test on HL-60; 24.9 µM in the test with HeLa; 1.32 µM in the test with DU-145; 0.75 µM with HT-29; 18.9 µM in the test with MDA-MB-231. Further, the inhibition is -0% in [1], 4.4% in test [2], -0% in test [3] and 8.4% in [4].

As to `O=c1c2ccc3ccccc3c2oc2cc(OCC3CS3)cc(OCC3CS3)c12` (stereo unspecified), the IC50 in the test with HL-60 was 37 µM; in the test with HeLa it was 25.6 µM; in the test on DU-145 it was 5.66 µM; with HT-29 it was over 50 µM; in the test with MDA-MB-231, over 50 µM. Besides, the inhibition in test [1] was found to be 56.5%; in test [2], 71.9%; in test [3] it was 79%; in [4] it was 72.7%.

On to `O=c1c2cc3ccccc3cc2oc2cc(OCC3CO3)cc(O)c12` (stereo unspecified), for which the IC50 with HL-60 is 9.4 µM; in the test with HeLa, over 100 µM; in the test with DU-145, 36.2 µM; in the test with HT-29, 2.34 µM; with MDA-MB-231 it was 15.1 µM. In addition, the inhibition in test [1] was 2.6%; in [2], -0%; in [3], 13.7%; in [4], -0%.

With `O=c1c2cc3ccccc3cc2oc2cc(OCC3CO3)cc(OCC3CO3)c12` (stereo unspecified), the IC50 in the test on HL-60 was 5.13 µM; in the test with HeLa, 2.19 µM; in the test with DU-145, 3.01 µM; in the test with HT-29, 0.6 µM; in the test with MDA-MB-231, 1.64 µM. Further, the inhibition in test [1] turned out to be 8.8%; in test [2], 60.1%; in test [3] it was 12.3%; in [4] it was 8.9%. The result in the test with Nucleic Acid was Active.

Regarding `CC[C@@]1(O)C(=O)OCc2c1cc1n(c2=O)Cc2cc3ccccc3nc2-1` [CAMPTOTHECIN], the IC50 in the test with HL-60 came out at 0.065 µM; in the test on HeLa it was 0.86 µM; in the test with DU-145, 3.57 µM; in the test on HT-29 it was 0.85 µM; in the test on MDA-MB-231, 0.92 µM.

With `O=c1c2cc3ccccc3cc2oc2cc(OCC3CS3)cc(OCC3CS3)c12` (stereo unspecified), the IC50 came to 5.13 µM in the test with HL-60; 8.01 µM in the test with HeLa; 19.4 µM with DU-145; 1.66 µM with HT-29; 5.16 µM in the test on MDA-MB-231. Also, the inhibition in test [1] was -0%; in [2], 1.9%; in test [3] it was 4.3%; in test [4] it was 13.5%.

For the molecule `O=c1c2c(OCC3CO3)cc(OCC3CO3)cc2oc2ccc3ccccc3c12` (stereo unspecified), the IC50 is 6.47 µM with HL-60; 10.2 µM in the test on HeLa; 3.44 µM in the test on DU-145; 7.38 µM in the test with HT-29; over 50 µM in the test with MDA-MB-231. The inhibition in test [1] is -0%; in [2], 1%; in test [3], 18%; in [4], -0%. Also, the result with Nucleic Acid was inactive.

Regarding `O=c1c2ccc3ccccc3c2oc2cc(OCC3CS3)cc(O)c12` (stereo unspecified), the IC50 with HL-60 was 22.6 µM; in the test on HeLa, over 50 µM; in the test with DU-145, 10.8 µM; in the test on HT-29 it was over 50 µM; in the test on MDA-MB-231, over 50 µM. Besides, the inhibition was 2.5% in test [1], 13.9% in [2], 15.6% in test [3] and -0% in test [4].

Turning to `O=c1c2cc3ccccc3cc2oc2cc(OCC3CS3)cc(O)c12` (stereo unspecified), the IC50 in the test on HL-60 turned out to be 2.48 µM; with HeLa it was 8.52 µM; in the test on DU-145, 1.55 µM; in the test with HT-29, 5.4 µM; with MDA-MB-231 it was 14.8 µM. The inhibition in test [1] is -0%; in test [2], -0%; in test [3], 0.5%; in [4], 7.2%.

For the molecule `COc1cccc2c1C(=O)c1c(O)c3c(c(O)c1C2=O)C[C@@](O)(C(=O)CO)C[C@@H]3O[C@H]1C[C@H](N)[C@H](O)[C@H](C)O1` [DOXORUBICIN HYDROCHLORIDE], the IC50 in the test with HL-60 stood at 0.94 µM; in the test with HeLa it was 0.71 µM; in the test with DU-145 it was 1.19 µM; with HT-29 it was 0.95 µM; in the test with MDA-MB-231, 3.15 µM.

For the molecule `COc1cc([C@@H]2c3cc4c(cc3[C@@H](O[C@@H]3O[C@@H]5CO[C@@H](C)O[C@H]5[C@H](O)[C@H]3O)[C@H]3COC(=O)[C@H]23)OCO4)cc(OC)c1O` [ETOPOSIDE], the IC50 in the test on HL-60 was 0.97 µM; in the test with HeLa it was 0.47 µM; with DU-145 it was 1.63 µM; in the test on HT-29, 1.42 µM; in the test with MDA-MB-231, 2.87 µM.

For the molecule `O=c1c2c(O)cc(OCC3CO3)cc2oc2ccc3ccccc3c12` (stereo unspecified), the IC50 is 2.31 µM with HL-60; over 100 µM in the test with HeLa; 1.4 µM with DU-145; 0.96 µM in the test on HT-29; over 50 µM in the test with MDA-MB-231. For the same molecule, the inhibition was 9.7% in [1], 3.7% in test [2], -0% in test [3] and -0% in test [4].

As to `O=c1c2ccc3ccccc3c2oc2cc(OCC3CO3)cc(OCC3CO3)c12` (stereo unspecified), the IC50 with HL-60 turned out to be 5.4 µM; in the test on HeLa it was 24.2 µM; in the test on DU-145 it was 1.29 µM; in the test on HT-29, 8.2 µM; with MDA-MB-231, 7.43 µM. The inhibition in [1] is -0%; in test [2], 5.7%; in [3], 11.9%; in test [4], 0.1%. Besides, in the test on Nucleic Acid, the result was Active.

Source of the values: ChEMBL document CHEMBL1156878, “New benzoxanthone derivatives as topoisomerase inhibitors and DNA cross-linkers” (Bioorg Med Chem, 2010).
